The results in this text go back to ChEMBL document CHEMBL3244108, “Potential antitumor agents. Some sulfur-substituted derivatives of alpha- and beta-2'-deoxythioguanosine” (J Med Chem, 1977).

Data set [1] deals with L1210. In words: Inhibition of DNA synthesis in mouse L1210 cells assessed as inhibition of tritiated thymidine incorporation into nucleic acids. The format is functional. The conditions noted are these: read-out: ED50 (the source's name). A digest of the protocol:
(§1)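 Cultured L1210 cells were labeled with tritiated thymidine (DNA) or tritiated uridine (RNA), and label incorporation into the isolated nucleic acids was measured. The ED50 is the drug concentration that inhibits this incorporation by 50%. Other details are referenced to earlier work.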
A general note: Incorporation of labelled thymidine or its analogues reports DNA synthesis.

The species named for another data set is Mus musculus. In words: Acute toxicity in mouse. In kind it is organism-based. The conditions noted are these: in vivo.
Data set [2] relates to L1210. In words: Inhibition of RNA synthesis in mouse L1210 cells assessed as inhibition of tritiated uridine incorporation into nucleic acids. The conditions noted are these: read-out: ED50 (the source's name). In kind it is functional. A digest of the protocol: as §1
Data set [3] relates to L1210. In words: Antitumor activity in mouse L1210 cells allografted in mouse assessed as increase in survival time at optimal dose administered qd on days 1 to 5 of challenge relative to control. The format is functional. Put shortly: (§2)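 Mouse leukemia survival test run under standard National Cancer Institute protocols. T/C = (treated-animal average survival time / control-animal average survival time) × 100%. Optimum dose is expressed as mg/kg/dose. T/C data were duplicated in separate experiments except where a footnote states that confirmation was not run.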

The next data set deals with P388. In words: Antitumor activity in mouse P388 cells allografted in mouse assessed as increase in survival time at optimal dose administered qd on days 1 to 9 of challenge relative to control. In kind it is functional. A digest of the protocol: as §2
Data set [4] relates to L1210. In words: Antitumor activity in mouse L1210 cells allografted in mouse assessed as increase in survival time at optimal dose administered qd on days 1 to 16 of challenge relative to control. The format is functional. A digest of the protocol: as §2
The subject of data set [5] is L1210. In words: Antitumor activity in mouse L1210 cells allografted in mouse assessed as increase in survival time at optimal dose administered as single dose relative to control. In kind it is functional. Put shortly:
as §2

Data set [6] has as its system L1210. In words: Antitumor activity in mouse L1210 cells allografted in mouse assessed as increase in survival time at 400 mg/kg administered as single dose relative to control. In kind it is functional. Put shortly: as §2
The test system of data set [7] is L1210. In words: Antitumor activity in mouse L1210 cells allografted in mouse assessed as increase in survival time at optimal dose administered qd on days 1 to 9 of challenge relative to control. The format is functional. Put shortly: as §2

`Cn1cnc([N+](=O)[O-])c1Sc1nc(N)nc2c1ncn2[C@H]1C[C@H](O)[C@@H](CO)O1`: the EC50 came to 25 µM in the data set on L1210 [1] and 11 µM with L1210 [2]. Further, the Activity result in the data set listed under Mus musculus is given as “Non-toxic”. Besides, the values for the T/C in the data set on L1210 [3] and in the data set with P388 were 173% and 161%, respectively.
As for `CSc1nc(N)nc2c1ncn2[C@H]1C[C@H](O)[C@@H](CO)O1`, the figures for the EC50 with L1210 [1] and in the data set on L1210 [2] were 27 µM and 24 µM, respectively. Moreover, the Activity entry in the data set listed under Mus musculus is “Non-toxic”. Also, the T/C (in general, the result in the treated group divided by that in the control group, in per cent) in the data set with L1210 [3] was determined as 128%.
Take `Nc1nc2c(ncn2[C@@H]2C[C@H](O)[C@@H](CO)O2)c(=S)[nH]1`: the T/C with L1210 [4] was 174%; in the data set with L1210 [3] it was 161%; with P388, 168%. Besides, the EC50 in the data set on L1210 [1] and with L1210 [2] was greater than 100 µM in each case.
As for `Nc1nc(SCc2ccccc2)c2ncn([C@H]3C[C@H](O)[C@@H](CO)O3)c2n1`, the T/C with L1210 [5] is listed as 172%; in the data set with L1210 [6], 157%. For the same compound, the Activity entry in the data set listed under Mus musculus is given as “Non-toxic”.
As to `Nc1nc(SCc2ccccc2)c2ncn([C@@H]3C[C@H](O)[C@@H](CO)O3)c2n1`, in the data set listed under Mus musculus, the Activity result was “Non-toxic”. For the same compound, the T/C in the data set with L1210 [3] was 144%.
On to `CSc1nc(N)nc2c1ncn2[C@@H]1C[C@H](O)[C@@H](CO)O1`, for which the EC50 with L1210 [1] and in the data set on L1210 [2] was greater than 100 µM in each case. For the same compound, the Activity result in the data set listed under Mus musculus was “Non-toxic”. Further, the T/C with L1210 [3] and in the data set on P388 was less than 125% each time.
For `C=CCSc1nc(N)nc2c1ncn2[C@H]1C[C@H](O)[C@@H](CO)O1`, the EC50 with L1210 [1] came to 5.5 µM; in the data set on L1210 [2] it was 3 µM. Further, the Activity result in the data set filed under Mus musculus is given as “Non-toxic”. In addition, the figures for the T/C in the data set on L1210 [3] and in the data set on P388 were 179% and 181%, respectively.
Taken in the same sequence, the figures for `C=CCSc1nc(N)nc2c1ncn2[C@@H]1C[C@H](O)[C@@H](CO)O1` were greater than 100 µM, greater than 100 µM, “Non-toxic”, less than 125% and less than 125%.
Regarding `Cc1cccc(CSc2nc(N)nc3c2ncn3[C@H]2C[C@H](O)[C@@H](CO)O2)n1`, the EC50 in the data set on L1210 [1] came to 64 µM; in the data set on L1210 [2], 31 µM. Further, the Activity entry in the data set filed under Mus musculus is “Non-toxic”. The results for the T/C in the data set on L1210 [3] and in the data set on P388 were 153% and less than 125%, respectively.
Taken in the same sequence, the figures for `Cc1cccc(CSc2nc(N)nc3c2ncn3[C@@H]2C[C@H](O)[C@@H](CO)O2)n1` were 79 µM, 72 µM, “Non-toxic”, less than 125% and less than 125%.
Regarding `Cn1cnc([N+](=O)[O-])c1Sc1nc(N)nc2c1ncn2[C@@H]1C[C@H](O)[C@@H](CO)O1`, the EC50 with L1210 [1] and in the data set with L1210 [2] was greater than 100 µM each time. The Activity result in the data set filed under Mus musculus is reported as “Non-toxic”. The T/C is given as 137% in the data set on L1210 [3] and less than 125% with P388.
Regarding `CC(=O)OC[C@H]1O[C@@H](n2cnc3c(=S)[nH]c(N)nc32)C[C@@H]1OC(C)=O`, the T/C in the data set on L1210 [3] stood at 156%; with P388 it was 174%.
As for `CC(=O)OC[C@H]1O[C@H](n2cnc3c(=S)[nH]c(N)nc32)C[C@@H]1OC(C)=O`, the T/C in the data set with L1210 [3] is reported as less than 125%.
Turning to `CSc1nc(NC(C)=O)nc2c1ncn2[C@H]1C[C@H](O)[C@@H](CO)O1`, in the data set listed under Mus musculus, the Activity result is “Non-toxic”. In addition, in the data set with L1210 [3], the T/C is less than 125%.
For `Nc1nc2c(ncn2[C@H]2C[C@H](O)[C@@H](CO)O2)c(=S)[nH]1` [ATEGANOSINE], the T/C with L1210 [7] is 208%; in the data set with L1210 [3], 219%; in the data set with P388 it was 138%. In addition, the EC50 is greater than 100 µM in the data set on L1210 [1] and 50 µM in the data set on L1210 [2].
